From ChEMBL document CHEMBL2029228, “Antimalarial activity of 9a-N substituted 15-membered azalides with improved in vitro and in vivo activity over azithromycin” (J Med Chem, 2012) come the findings set out here.

One experiment deals with Plasmodium falciparum. As to the kind of experiment: Antimalarial activity against mefloquine-resistant Plasmodium falciparum TM91C235 assessed as [3H]hypoxanthine incorporation after 48 hrs. The format is functional, organism-based. The method, boiled down: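 Tritiated hypoxanthine incorporation assay (Desjardins method, Milhous modification) with 48 h drug exposure. Uses P. falciparum clone TM91C235 (Southeast Asian, mefloquine-resistant). Compounds 2-fold diluted over 11 concentrations. IC50 derived by nonlinear logistic dose-response fitting, averaged where multiple runs were done.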

Another experiment deals with HepG2. Description: Cytotoxicity against human HepG2 cells after 24 hrs by MTS assay. The format is cell-based. The note with it: HepG2, 24 h. The method, boiled down: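 HepG2 cells kept in RPMI 1640 with 10% FBS plus antibiotics at 37 °C, 5% CO₂. 50 000 cells per well exposed to 10 two-fold serial dilutions for 24 h. MTS reagent then added for 2 h more, absorbance read at 490 nm, IC50 derived.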
For orientation: Formazan colour is commonly taken as a measure of viable cells.

Broadly, the IC50 is the point on the concentration scale where inhibition reaches its midpoint. Consider `CC[C@H]1OC(=O)[C@H](C)[C@@H](O)[C@H](C)[C@@H](O[C@@H]2O[C@H](C)C[C@H](N(C)C)[C@H]2O)[C@](C)(O)C[C@@H](C)CN(CCCNC(=O)[C@H](C)c2ccc3cc(OC)ccc3c2)[C@H](C)[C@@H](O)[C@]1(C)O`, for which the IC50 with Plasmodium falciparum was found to be 520 nM.
Take `CC[C@H]1OC(=O)[C@H](C)[C@@H](O[C@H]2C[C@@](C)(OC)[C@@H](O)[C@H](C)O2)[C@H](C)[C@@H](O[C@@H]2O[C@H](C)C[C@H](N(C)C)[C@H]2O)[C@](C)(O)C[C@@H](C)CN(CCCNCc2ccncc2)[C@H](C)[C@@H](O)[C@]1(C)O`: the values for the half-inhibitory concentration (IC50) in the experiment with Plasmodium falciparum and in the experiment with HepG2 were 568 nM and > 50000 nM, respectively.
For `CC[C@H]1OC(=O)[C@H](C)[C@@H](O[C@H]2C[C@@](C)(OC)[C@@H](O)[C@H](C)O2)[C@H](C)[C@@H](O[C@@H]2O[C@H](C)C[C@H](N(C)C)[C@H]2O)[C@](C)(O)C[C@@H](C)CN(CCC(=O)NCCCCc2ccccc2)[C@H](C)[C@@H](O)[C@]1(C)O` the same measures were 162 nM and 40000 nM.
As to `CC[C@H]1OC(=O)[C@H](C)[C@@H](O[C@H]2C[C@@](C)(OC)[C@@H](O)[C@H](C)O2)[C@H](C)[C@@H](O[C@@H]2O[C@H](C)C[C@H](N(C)C)[C@H]2O)[C@](C)(O)C[C@@H](C)CN(CCCNCc2ccc3ccccc3n2)[C@H](C)[C@@H](O)[C@]1(C)O`, the IC50 in the experiment on Plasmodium falciparum turned out to be 62 nM; with HepG2, 28000 nM.
With `CC[C@H]1OC(=O)[C@H](C)[C@@H](O)[C@H](C)[C@@H](O[C@@H]2O[C@H](C)C[C@H](N(C)C)[C@H]2O)[C@](C)(O)C[C@@H](C)CN(CCCNCc2cnc3ccccc3c2)[C@H](C)[C@@H](O)[C@]1(C)O`, the half-inhibitory concentration (IC50) with Plasmodium falciparum stood at 201 nM.
Regarding `CC[C@H]1OC(=O)[C@H](C)[C@@H](O)[C@H](C)[C@@H](O[C@@H]2O[C@H](C)C[C@H](N(C)C)[C@H]2O)[C@](C)(O)C[C@@H](C)CN(CCCNCc2ccnc3ccccc23)[C@H](C)[C@@H](O)[C@]1(C)O`, the IC50 in the experiment on Plasmodium falciparum was 264 nM; with HepG2, > 50000 nM.
For `CC[C@H]1OC(=O)[C@H](C)[C@@H](O[C@H]2C[C@@](C)(OC)[C@@H](O)[C@H](C)O2)[C@H](C)[C@@H](O[C@@H]2O[C@H](C)C[C@H](N(C)C)[C@H]2O)[C@](C)(O)C[C@@H](C)CN(CCCNC(=O)c2ocnc2C)[C@H](C)[C@@H](O)[C@]1(C)O`, in the experiment with Plasmodium falciparum, the concentration for half-maximal inhibition (IC50) turned out to be 878 nM.
As to `CC[C@H]1OC(=O)[C@H](C)[C@@H](O)[C@H](C)[C@@H](O)[C@](C)(O)C[C@@H](C)CN(CCCNCc2cnc3ccccc3c2)[C@H](C)[C@@H](O)[C@]1(C)O`, the IC50 with Plasmodium falciparum is 1890 nM; in the experiment with HepG2 it was > 50000 nM.
For `CC[C@H]1OC(=O)[C@H](C)[C@@H](O[C@H]2C[C@@](C)(OC)[C@@H](O)[C@H](C)O2)[C@H](C)[C@@H](O[C@@H]2O[C@H](C)C[C@H](N(C)C)[C@H]2O)[C@](C)(O)C[C@@H](C)CN(CCCNC(=O)Cc2ccc3ccccc3c2)[C@H](C)[C@@H](O)[C@]1(C)O` the same measures were 79 nM and 40000 nM.
For `CC[C@H]1OC(=O)[C@H](C)[C@@H](O[C@H]2C[C@@](C)(OC)[C@@H](O)[C@H](C)O2)[C@H](C)[C@@H](O[C@@H]2O[C@H](C)C[C@H](N(C)C)[C@H]2O)[C@](C)(O)C[C@@H](C)CN(CCCNC(=O)[C@H](C)c2ccc3cc(OC)ccc3c2)[C@H](C)[C@@H](O)[C@]1(C)O` the same measures were 58 nM and 20000 nM.
For `CC[C@H]1OC(=O)[C@H](C)[C@@H](O[C@H]2C[C@@](C)(OC)[C@@H](O)[C@H](C)O2)[C@H](C)[C@@H](O[C@@H]2O[C@H](C)C[C@H](N(C)C)[C@H]2O)[C@](C)(O)C[C@@H](C)CN(CCCNCCCCc2ccccc2)[C@H](C)[C@@H](O)[C@]1(C)O` the same measures were 51 nM and 16000 nM.
With `CC[C@H]1OC(=O)[C@H](C)[C@@H](O)[C@H](C)[C@@H](O)[C@](C)(O)C[C@@H](C)CN(CCCNC(=O)c2ocnc2C)[C@H](C)[C@@H](O)[C@]1(C)O`, in the experiment on Plasmodium falciparum, the 50% inhibitory concentration (IC50) is > 21300 nM.
With `CC[C@H]1OC(=O)[C@H](C)[C@@H](O[C@H]2C[C@@](C)(OC)[C@@H](O)[C@H](C)O2)[C@H](C)[C@@H](O[C@@H]2O[C@H](C)C[C@H](N(C)C)[C@H]2O)[C@](C)(O)C[C@@H](C)CN(CCCNC(=O)CCCc2ccccc2)[C@H](C)[C@@H](O)[C@]1(C)O`, the results for the IC50 with Plasmodium falciparum and in the experiment with HepG2 were 85 nM and > 50000 nM, respectively.
For `CC[C@H]1OC(=O)[C@H](C)[C@@H](O[C@H]2C[C@@](C)(OC)[C@@H](O)[C@H](C)O2)[C@H](C)[C@@H](O[C@@H]2O[C@H](C)C[C@H](N(C)C)[C@H]2O)[C@](C)(O)C[C@@H](C)CN(CCCNCc2cccnc2)[C@H](C)[C@@H](O)[C@]1(C)O`, in that order: 391 nM and > 50000 nM.
For `CC[C@H]1OC(=O)[C@H](C)[C@@H](O[C@H]2C[C@@](C)(OC)[C@@H](O)[C@H](C)O2)[C@H](C)[C@@H](O[C@@H]2O[C@H](C)C[C@H](N(C)C)[C@H]2O)[C@](C)(O)C[C@@H](C)CN(CCC(=O)NCc2ccccc2)[C@H](C)[C@@H](O)[C@]1(C)O`, in that order: 261 nM and > 50000 nM.
For `CC[C@H]1OC(=O)[C@H](C)[C@@H](O[C@H]2C[C@@](C)(OC)[C@@H](O)[C@H](C)O2)[C@H](C)[C@@H](O[C@@H]2O[C@H](C)C[C@H](N(C)C)[C@H]2O)[C@](C)(O)C[C@@H](C)CN(CCCNC(=O)CCCCc2ccccc2)[C@H](C)[C@@H](O)[C@]1(C)O` the same measures were 92 nM and 49000 nM.
Turning to `CC[C@H]1OC(=O)[C@H](C)[C@@H](O[C@H]2C[C@@](C)(OC)[C@@H](O)[C@H](C)O2)[C@H](C)[C@@H](O[C@@H]2O[C@H](C)C[C@H](N(C)C)[C@H]2O)[C@](C)(O)C[C@@H](C)CN(CCCNCCCc2ccccc2)[C@H](C)[C@@H](O)[C@]1(C)O`, the IC50 in the experiment on Plasmodium falciparum came to 106 nM; in the experiment with HepG2, 40000 nM.
For `CC[C@H]1OC(=O)[C@H](C)[C@@H](O[C@H]2C[C@@](C)(OC)[C@@H](O)[C@H](C)O2)[C@H](C)[C@@H](O[C@@H]2O[C@H](C)C[C@H](N(C)C)[C@H]2O)[C@](C)(O)C[C@@H](C)CN(CCCNCc2ccccc2)[C@H](C)[C@@H](O)[C@]1(C)O` the same measures were 104 nM and > 50000 nM.
As for `CC[C@H]1OC(=O)[C@H](C)[C@@H](O)[C@H](C)[C@@H](O[C@@H]2O[C@H](C)C[C@H](N(C)C)[C@H]2O)[C@](C)(O)C[C@@H](C)CN(CCCNC(=O)Cc2cccc3ccccc23)[C@H](C)[C@@H](O)[C@]1(C)O`, in the experiment with Plasmodium falciparum, the IC50 turned out to be 1370 nM.
For `CC[C@H]1OC(=O)[C@H](C)[C@@H](O[C@H]2C[C@@](C)(OC)[C@@H](O)[C@H](C)O2)[C@H](C)[C@@H](O[C@@H]2O[C@H](C)C[C@H](N(C)C)[C@H]2O)[C@](C)(O)C[C@@H](C)CN(CCCNC(=O)Cc2ccccc2)[C@H](C)[C@@H](O)[C@]1(C)O`, the IC50 with Plasmodium falciparum is 233 nM; with HepG2, > 50000 nM.
On to `CC[C@H]1OC(=O)[C@H](C)[C@@H](O[C@H]2C[C@@](C)(OC)[C@@H](O)[C@H](C)O2)[C@H](C)[C@@H](O[C@@H]2O[C@H](C)C[C@H](N(C)C)[C@H]2O)[C@](C)(O)C[C@@H](C)CN(CCCNc2ncnc3[nH]cnc23)[C@H](C)[C@@H](O)[C@]1(C)O`, for which the IC50 was > 6400 nM in the experiment with Plasmodium falciparum and > 50000 nM with HepG2.
As to `CC[C@H]1OC(=O)[C@H](C)[C@@H](O[C@H]2C[C@@](C)(OC)[C@@H](O)[C@H](C)O2)[C@H](C)[C@@H](O[C@@H]2O[C@H](C)C[C@H](N(C)C)[C@H]2O)[C@](C)(O)C[C@@H](C)CN(CCCNCc2cccc3ccccc23)[C@H](C)[C@@H](O)[C@]1(C)O`, the values for the IC50 with Plasmodium falciparum and in the experiment with HepG2 were 25 nM and 10000 nM, respectively.
For `CCOc1ccc2ccccc2c1CNCCCN1C[C@H](C)C[C@@](C)(O)[C@H](O[C@@H]2O[C@H](C)C[C@H](N(C)C)[C@H]2O)[C@@H](C)[C@H](O[C@H]2C[C@@](C)(OC)[C@@H](O)[C@H](C)O2)[C@@H](C)C(=O)O[C@H](CC)[C@@](C)(O)[C@H](O)[C@H]1C`, in that order: 26 nM and 7000 nM.
As to `CC[C@H]1OC(=O)[C@H](C)[C@@H](O[C@H]2C[C@@](C)(OC)[C@@H](O)[C@H](C)O2)[C@H](C)[C@@H](O[C@@H]2O[C@H](C)C[C@H](N(C)C)[C@H]2O)[C@](C)(O)C[C@@H](C)CN(CCC(=O)NCc2cccc3ccccc23)[C@H](C)[C@@H](O)[C@]1(C)O`, the half-maximal inhibitory concentration (IC50) was found to be 79 nM with Plasmodium falciparum and 49000 nM in the experiment on HepG2.
`CC[C@H]1OC(=O)[C@H](C)[C@@H](O)[C@H](C)[C@@H](O[C@@H]2O[C@H](C)C[C@H](N(C)C)[C@H]2O)[C@](C)(O)C[C@@H](C)CN(CCCNCc2ccc3ccccc3n2)[C@H](C)[C@@H](O)[C@]1(C)O`: in the experiment on Plasmodium falciparum, the IC50 was 164 nM.
For the molecule `CC[C@H]1OC(=O)[C@H](C)[C@@H](O[C@H]2C[C@@](C)(OC)[C@@H](O)[C@H](C)O2)[C@H](C)[C@@H](O[C@@H]2O[C@H](C)C[C@H](N(C)C)[C@H]2O)[C@](C)(O)C[C@@H](C)CN(CCCNCc2cnc3ccccc3c2)[C@H](C)[C@@H](O)[C@]1(C)O`, the IC50 in the experiment on Plasmodium falciparum amounted to 50 nM; with HepG2 it was 45000 nM.
For `CC[C@H]1OC(=O)[C@H](C)[C@@H](O[C@H]2C[C@@](C)(OC)[C@@H](O)[C@H](C)O2)[C@H](C)[C@@H](O[C@@H]2O[C@H](C)C[C@H](N(C)C)[C@H]2O)[C@](C)(O)C[C@@H](C)CN(CCCNCc2ccccn2)[C@H](C)[C@@H](O)[C@]1(C)O`, the IC50 in the experiment on Plasmodium falciparum was 1480 nM.
The same measure, in the same setting: as for `CC[C@H]1OC(=O)[C@H](C)[C@@H](O[C@H]2C[C@@](C)(OC)[C@@H](O)[C@H](C)O2)[C@H](C)[C@@H](O[C@@H]2O[C@H](C)C[C@H](N(C)C)[C@H]2O)[C@](C)(O)C[C@@H](C)CN(CCCNC(=O)Cc2cccc3ccccc23)[C@H](C)[C@@H](O)[C@]1(C)O`, the figure is 62 nM.
